KLF5 inhibitor: inhibitors of KLF5 expression. DLD-1 KLF5 promoter-luciferase reporter, luminescence. inhibition, % at 5 µM. actives 0.23% (n = 290,000). AID 1700;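 active means inhibition above a per-plate limit of that plate's mean compound inhibition plus 3 SD, cut at about 60% in these data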;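 further: 0% = DMSO wells and 100% = LY294002 at 200 µM; higher means less KLF5 promoter-driven luciferase light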
IEC-6 tox: kills IEC-6 intestinal cells in KLF5 counter-screen; actives 0.78% (n = 290,000); AID 1825; IEC-6 cytotoxicity, luminescence viability; inhibition, % at 5 µM;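 further: 0% = plate median of test compound wells and 100% = cytotoxic reference compound wells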
bCat nuc transl: beta-catenin nuclear translocation modulation. actives 0.3% (n = 190,000). nuclear translocation activity, % at 5 µM. HeLa beta-catenin nuclear translocation, immunofluorescence imaging;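 active means nuclear translocation activity above 50% at 5 µM, with a well cell count of 50 or more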;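 further: per-cell ratio of nuclear to cytoplasmic median beta-catenin stain intensity; plate controls were DMSO negative control for no effect and GSK-3 inhibitor IX positive control for full effect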
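System: Human HeLa cells, endogenous beta-catenin | Compound dosing: 5 µM primary, 0.02–20 µM confirmation | Timing: 24 h compound exposure at 37°C, 5% CO2 | Measured by: Fluorescence imaging of beta-catenin antibody stain plus DAPI | Read-out basis: % activation of per-cell nuclear versus cytoplasmic median beta-catenin signal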
Ba/F3 V617F tox: lowers viability of Ba/F3 cells expressing EpoR and JAK2V617F; ATP luminescence; inhibition, % at 5.6 µM; actives 1.1% (n = 220,000);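 active means inhibition above the campaign mean plus 3 SD over all tested compounds, cut at about 24% in these data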;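 further: cytokine-independent growth of Ba/F3 cells driven by EpoR plus mutant JAK2; 0% = DMSO-treated cells and 100% = JAK inhibitor I control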
MT stabilizer: microtubule stabilizers in HeLa cells; HeLa tubulin immunostaining HCS, 24 h; share of cells brighter than vehicle mean+2SD; actives 0.83% (n = 200,000); % tubulin-high responders, % at 10 µM;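 active means plate Z-score above 3 for both tubulin-high and condensed-nucleus cell shares, with cell loss under 80%, at 10 µM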;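 further: anti alpha tubulin signal scored within the nucleus-defined area of each cell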
BaF3 tox: reduces parental Ba/F3 cell viability, JAK2V617F counter-screen; CellTiter-Glo ATP luminescence; inhibition, % at 5.6 µM; actives 1.1% (n = 220,000); AID 1486;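 active means inhibition above a per-campaign cutoff, the mean inhibition of all tested compounds plus 3 SD, cut at about 27% in these data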;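 further: 0% = DMSO wells and 100% = JAK Inhibitor I control wells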
IEC-6 tox confirm: IEC-6 cytotoxicity, confirmation assay; shares compounds with IEC-6 tox; IEC-6 rat intestinal epithelial viability, luminescence; inhibition, % at 5 µM; actives 63% (n = 1,900); AID 1907;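 further: 0% = vehicle and 100% = reference cytotoxic drug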
* hit, by the source's call; · = not tested or not shown. The list is not random: actives were taken first. Their share in the collection is about 2.1%. Unless noted, no stated cut-off is given here; in the data, active means inhibition above about 22%; inactive means the rest.

SMILES	KLF5 inhibitor	IEC-6 tox	bCat nuc transl	Ba/F3 V617F tox	MT stabilizer	BaF3 tox	IEC-6 tox confirm
CC(NC(=O)/C(C#N)=C/c1ccc([N+](=O)[O-])o1)c1ccccc1 (centres undefined)	3	48*	·	·	·	·	16
O=C(c1cc(NC(=O)C23CC4CC(CC(C4)C2)C3)cc(NC(=O)C23CC4CC(CC(C4)C2)C3)c1)N1CCCCC1	5	37*	1	0	3	3	30*
CSc1ccc(C#N)cc1NC(=O)c1cccnc1Cl	-31	-2	-1	2	2	4	·
O=C(Nc1ccc(-n2ccc(C(F)(F)F)n2)cc1)Nc1cccc(Cl)c1	-55	23*	3	54*	·	63*	48*
CCc1ccccc1N1CC(C(=O)Nc2cc(C)on2)CC1=O (centres undefined)	-15	-4	·	·	·	·	·
COc1ccc(CCNC(=O)c2cc(C)oc2C)cc1OC	19	4	·	·	·	·	·
OC(CNCCc1ccccc1)COc1ccc(OCC(O)CNCCc2ccccc2)cc1 (centres undefined)	-25	26*	14	8	·	9	42*
COc1cc(CNCCCN2CCOCC2)cc(Br)c1OCc1ccc(Cl)cc1	-19	53*	22	30*	4	73*	46*
COc1ccc(NC(=O)c2ccccc2NS(=O)(=O)c2ccc(CNC(C)=O)cc2)c(OC)c1	10	4	·	·	·	·	·
S=c1nc(NCCc2ccccc2Cl)c2ccccc2[nH]1	-155	24*	·	·	·	·	14
CCn1c(=O)cc(SCC(=O)NCCCN2CCN(c3ccccc3F)CC2)c2ccccc21	-14	22*	3	11	4	18	27*
CCCCN1/C(=C/c2cccc[n+]2C)Sc2cc(NC(C)=O)ccc21	-25	-4	·	·	·	·	·
CC[n+]1c(/C=C/c2ccc(N(C)C)cc2)ccc2ccccc21	26	48*	0	101*	21	95*	76*
NNC(=O)Cn1c(-c2nonc2N)nc2ccccc21	-7	-8	-3	-1	3	5	·
CCc1cc(=O)oc2c3c(cc(OCC(=O)NCCCCCC(=O)O)c12)OC(C)(C)CC3	-5	9	·	·	·	·	·
CCN1CCS/C1=C/C=C/C1=[N+](CC)CCS1	-28	27*	-1	99*	4	81*	30*
CCN(CC)CCCC(C)NC(=O)c1c(NC(=O)c2ccccc2)sc2c1CCCC2 (centres undefined)	-7	1	·	·	·	·	·
NC(=O)COC(=O)c1ccccc1OCc1ccccc1Cl	-3	1	-4	0	4	3	·
Cc1nn(C)cc1C(=O)Nc1ccc2c(c1)OCCO2	-45	2	·	·	·	·	·
CS(=O)(=O)Nc1cccc(-c2cn3c(n2)SCC3)c1	-14	5	·	·	·	·	·
COc1cc(OC)c2cc(C(=O)N/N=C/c3cccc(OC)c3O)[nH]c2c1	39	3	5	0	·	-3	·
CC(=O)Nc1ccc(S(=O)(=O)N2CCN(S(=O)(=O)c3ccc(NC(C)=O)cc3)CC2)cc1	-48	-3	·	·	·	·	·
O=C(Nc1nc(-c2ccccc2)cs1)C1CCCO1 (centres undefined)	-58	5	·	-3	1	-4	·
COc1ccc(S(=O)(=O)n2c(C)nc3ccccc32)cc1C	-34	4	·	·	·	·	·
COc1ccccc1C(CNc1ccc(S(=O)(=O)N2CCCC2)cc1[N+](=O)[O-])N(C)C (centres undefined)	-22	22*	·	·	·	·	8
SMILES	KLF5 inhibitor	IEC-6 tox	bCat nuc transl	Ba/F3 V617F tox	MT stabilizer	BaF3 tox	IEC-6 tox confirm
CCNc1oc(/C=C/c2ccc(OCC)cc2)nc1C#N	-17	52*	·	·	·	·	36*
Cc1cccnc1NC(=O)C1CCCN1S(=O)(=O)c1ccc(Cl)cc1 (centres undefined)	-21	-1	·	·	·	·	·
O=C(C1=C[C@H](c2ccccc2)C[C@H](OCCCCO)O1)N1CCN(Cc2ccccc2)CC1	-13	-3	-4	1	2	1	·
COc1cc(NC(=O)c2cc(-c3ccccc3Cl)on2)cc(OC)c1OC	23	55*	·	·	·	·	33*
Clc1ccc(Cn2ncc3c(NCc4ccccc4)ncnc32)cc1	45	28*	-2	2	1	10	27*
N/C(=N\OC(=O)c1ccc(Cl)cc1[N+](=O)[O-])c1ccccn1	-111	7	·	·	·	·	·

Source: PubChem BioAssay
